Test results: ChEMBL document CHEMBL1681789, “New bichalcone analogs as NF-κB inhibitors and as cytotoxic agents inducing Fas/CD95-dependent apoptosis” (Bioorg Med Chem, 2011)
Activity calls are given as the source filed them. No cut-off for these calls is given here.

What was measured:
KB = experiment: Cytotoxicity against human KB cells after 3 days; assay type: functional; conditions: 72 h
Method in brief: (§1)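 Seeded at 1500–7500 cells/well; compounds added from DMSO-diluted stock. After 3 days, attached cells were fixed with cold 50% TCA, stained with 0.4% sulforhodamine B and read at 562 nm. EC50 is the concentration reducing growth by 50%, averaged over at least three independent determinations. Cells were grown in RPMI-1640 with […], 0.25% bicarbonate and 10% FBS.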

HT-29 [1] = experiment: Induction of apoptosis in human HT-29 cells assessed as increased expression of t-Bid protein by Western blotting; assay type: functional, cell-based
Method in brief: (§2)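 Total or cytosolic extracts (30 µg protein) from treated HT-29 cells were run on SDS-PAGE and transferred to PVDF. Blots were probed for 12 h with monoclonal antibodies to the named protein, followed by an HRP secondary, and detected by ECL.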

[2] = Inhibition of Nitric oxide synthase activity in mouse BV2 cells assessed as LPS-induced NO production after 24 hrs by Griess reaction; assay type: cell-based; conditions: BV-2, 24 h
Method in brief: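 Murine BV2 microglia were cultured in DMEM with 5% FBS and given 1–50 µM drug with 0.5 µg/mL LPS. Nitrite accumulated in the medium over 24 h was measured by Griess reagent. IC50 values are means ± SEM from 3–6 experiments on different days using different passages.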

HT-29 [3] = experiment: Cytotoxicity against human HT-29 cells assessed as nuclear shrinkage and chromatin condensation at 50 uM for 24 hrs using DAPI staining by fluorescence microscopy relative to untreated cells; assay type: functional, cell-based
Method in brief: (§3)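 HT-29 cells, kept in RPMI-1640 with FBS and penicillin/streptomycin, were treated for 24 or 48 h. They were fixed in 4% paraformaldehyde for 30 min and stained with 1 µg/mL DAPI for 30 min in the dark. Nuclear morphology was examined by fluorescence microscopy at ×200.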

HT-29 [4] = experiment: Induction of apoptosis in human HT-29 cells at 30 uM for 24 hrs pretreated with caspase 3 inhibitor […] for 1 hr by MTT assay; assay type: functional, cell-based
Method in brief: (§4)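 HT-29 cells were pretreated for 1 h with caspase-3, -8 or -9 inhibitor (dissolved in DMSO, diluted in medium), then given 30 µM for 24 h. Viability was read by MTT at 570 nm, in triplicate.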

DU-145 = experiment: Cytotoxicity against human DU145 cells after 3 days; assay type: functional; conditions: DU-145, 72 h; method in brief: as §1
HT-29 [5] = experiment: Cytotoxicity against human HT-29 cells assessed as nuclear shrinkage and chromatin condensation at 50 uM for 48 hrs using DAPI staining by fluorescence microscopy relative to untreated cells; assay type: functional, cell-based; method in brief: as §3
HT-29 [6] = experiment: Induction of apoptosis in human HT-29 cells assessed as increased expression of Fas/CD95 protein by Western blotting; assay type: functional, cell-based; method in brief: as §2
HT-29 [7] = experiment: Induction of apoptosis in human HT-29 cells assessed as increased expression of Endo G protein by Western blotting; assay type: functional, cell-based; method in brief: as §2
HT-29 [8] = experiment: Induction of apoptosis in human HT-29 cells assessed as increased expression of AIF protein by Western blotting; assay type: functional, cell-based; method in brief: as §2
HT-29 [9] = experiment: Induction of apoptosis in human HT-29 cells assessed as increased expression of Apaf-1 protein by Western blotting; assay type: functional, cell-based; method in brief: as §2
BV-2 = experiment: Inhibition of NADPH oxidase mediated-ROS production in mouse BV2 cells; assay type: cell-based
Method in brief: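 Compounds were incubated with 50 µg microglial cell homogenate for 20 min at 37 °C in the dark. Superoxide production was started with 200 µM NADPH, and chemiluminescence was followed for 30 min; the AUC represents ROS production. DPI served as positive control.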

HT-29 [10] = experiment: Induction of apoptosis in human HT-29 cells assessed as DNA fragmentation at 30 uM using TUNEL staining by flow cytometry; assay type: functional, cell-based
Method in brief: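 HT-29 cells in 6-well plates were treated with 30 µM for 24 and 48 h and harvested. They were labeled with TdT enzyme at 37 °C for 1 h, then FITC anti-digoxigenin conjugate at 37 °C for 30 min in the dark. TUNEL-positive cells were counted by flow cytometry, in triplicate.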

HT-29 [11] = experiment: Induction of apoptosis in human HT-29 cells at 30 uM for 24 hrs pretreated with caspase 9 inhibitor Z-LEHD-FMK for 1 hr by MTT assay; assay type: functional, cell-based; method in brief: as §4
A549 = experiment: Cytotoxicity against human A549 cells after 3 days; assay type: functional; conditions: A549, 72 h; method in brief: as §1
HT-29 [12] = experiment: Induction of apoptosis in human HT-29 cells assessed as increased expression of Bax protein by Western blotting; assay type: functional, cell-based; method in brief: as §2
HT-29 [13] = experiment: Induction of apoptosis in human HT-29 cells assessed as decreased expression of pro-caspase-9 protein by Western blotting; assay type: functional, cell-based; method in brief: as §2
HCT-8 = experiment: Cytotoxicity against human HCT8 cells after 3 days; assay type: functional; conditions: HCT-8, 72 h; method in brief: as §1
HT-29 [14] = experiment: Cytotoxicity against human HT-29 cells assessed as nuclear shrinkage and chromatin condensation at 30 uM for 48 hrs using DAPI staining by fluorescence microscopy relative to untreated cells; assay type: functional, cell-based; method in brief: as §3
HT-29 [15] = experiment: Induction of apoptosis in human HT-29 cells assessed as increased expression of caspase 3 protein by Western blotting; assay type: functional, cell-based; method in brief: as §2
HT-29 [16] = experiment: Induction of apoptosis in human HT-29 cells assessed as caspase 9 activation at 30 uM for 24 hrs by MTT assay; assay type: functional, cell-based
HT-29 [17] = experiment: Induction of apoptosis in human HT-29 cells assessed as caspase 3 activation at 30 uM for 24 hrs by MTT assay; assay type: functional, cell-based
HT-29 [18] = experiment: Induction of apoptosis in human HT-29 cells at 30 uM for 24 hrs pretreated with caspase 8 inhibitor Z-IETD-FMK for 1 hr by MTT assay; assay type: functional, cell-based; method in brief: as §4
HT-29 [19] = experiment: Induction of apoptosis in human HT-29 cells assessed as increased expression of cytosolic cytochrome C protein by Western blotting; assay type: functional, cell-based; method in brief: as §2
HT-29 [20] = experiment: Cytotoxicity against human HT-29 cells for 24 hrs by MTT assay; assay type: functional, cell-based
Method in brief: (§5)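 HT-29 cells in 96-well plates were exposed to 0–50 µM for 24 h, or to 30 µM for 12–72 h. MTT was then added for 4 h at 37 °C in the dark, and formazan was dissolved in DMSO and read at 570 nm. Viability is expressed as % of untreated OD, run in triplicate, mean±SD.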

HT-29 [21] = experiment: Cytotoxicity against human HT-29 cells assessed as nuclear shrinkage and chromatin condensation at 30 uM for 24 hrs using DAPI staining by fluorescence microscopy relative to untreated cells; assay type: functional, cell-based; method in brief: as §3
HT-29 [22] = experiment: Induction of apoptosis in human HT-29 cells assessed as decreased expression of Bcl-2 protein by Western blotting; assay type: functional, cell-based; method in brief: as §2
HT-29 [23] = experiment: Induction of apoptosis in human HT-29 cells assessed as increased expression of FADD protein by Western blotting; assay type: functional, cell-based; method in brief: as §2
HT-29 [24] = experiment: Induction of apoptosis in human HT-29 cells assessed as caspase 8 activation at 30 uM for 24 hrs by MTT assay; assay type: functional, cell-based
HT-29 [25] = experiment: Induction of apoptosis in human HT-29 cells assessed as decreased expression of pro-caspase-8 protein by Western blotting; assay type: functional, cell-based; method in brief: as §2
HT-29 [26] = experiment: Cytotoxicity against human HT-29 cells at 30 uM by MTT assay; assay type: functional, cell-based; conditions: TDE = time-dependent effect; method in brief: as §5

IC50 [2]: 3.5 µM
SMILES: COc1cc(C(=O)/C=C/c2cccnc2)cc(CN2CCN(c3ccc(C(C)=O)cc3)CC2)c1O
GI50 (KB): 13.1 µM
Activity (HT-29 [1]): Active
Activity (HT-29 [3]): Active
Activity (HT-29 [4]): inactive
GI50 (DU-145): 9.98 µM
Activity (HT-29 [5]): Active
Activity (HT-29 [6]): Active
Activity (HT-29 [7]): Active
Activity (HT-29 [8]): Active
Activity (HT-29 [9]): Active
inhibition (BV-2): inactive
Activity (HT-29 [10]): Active
Activity (HT-29 [11]): inactive
GI50 (A549): 9.77 µM
Activity (HT-29 [12]): Active
Activity (HT-29 [13]): Active
GI50 (HCT-8): 11.2 µM
Activity (HT-29 [14]): Active
Activity (HT-29 [15]): Active
Activity (HT-29 [16]): Active
Activity (HT-29 [17]): Active
Activity (HT-29 [18]): inactive
Activity (HT-29 [19]): Active
Activity (HT-29 [20]): Dose-dependent effect
Activity (HT-29 [21]): Active
Activity (HT-29 [22]): Active
Activity (HT-29 [23]): Active
Activity (HT-29 [24]): Active
Activity (HT-29 [25]): Active
Activity (HT-29 [26]): tde
